This note sets out measurements from ChEMBL document CHEMBL3804807, “Purine analogs as phosphatidylinositol 4-kinase IIIβ inhibitors” (Bioorg Med Chem Lett, 2016).

Series [1] relates to Hepatitis C virus. Kind of series: Antiviral activity against Hepatitis C virus subtype 1b. The format is functional, organism-based, Hepacivirus hominis. As to conditions: genotype 1b.
Series [2] is described as follows: Cytotoxicity against human HeLa cells. It is filed as cell-based.
The species named for series [3] is Homo sapiens. Kind of series: Inhibition of PI4K3 alpha (unknown origin) at 10 uM by ADP-Glo assay relative to control. Put shortly:
(§1)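 PI4K IIIα and PI4K IIIβ activity read by ADP-Glo assay. Each compound was tested at a single concentration of 10 μM, and residual enzyme activity was expressed relative to control.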

Series [4] relates to Human rhinovirus sp. Kind of series: Antiviral activity against Human rhinovirus. It is filed as functional, organism-based.
In series [5] the test system is Coxsackievirus B3. Kind of series: Antiviral activity against Human coxsackievirus B3. The format is functional, organism-based. As to conditions: Enterovirus B.
Series [6] in a line: Inhibition of PI4K3 beta (unknown origin) by ADP-Glo assay. Also noted: species or system Homo sapiens.
The species entered for series [7] is Homo sapiens. Put plainly: Inhibition of PI4K3 beta (unknown origin) assessed as residual activity at 10 uM by ADP-Glo assay relative to control. Put shortly:
as §1

Consider `COc1ccc(-n2c(Br)nc3c(NCCN4CCOCC4)nc(C)nc32)cc1OC`, for which the EC50 turned out to be 6.7 µM in series [1], 25 µM in series [4] and 11 µM in series [5]. This compound also showed a CC50 in series [2] above 50 µM. Moreover, the inhibition in series [3] is below 50%. Also, in series [6], half-maximal inhibition (IC50) required 5.2 µM. For the same compound, the Activity in series [7] came out at 17%.

Take `COc1nc(NCCN2CCOCC2)c2nc(C)n(-c3ccc(OC)c(OC)c3)c2n1`: the EC50 was 6 µM in series [1], 16 µM in series [4] and above 50 µM in series [5]. The compound also displayed a CC50 in series [2] above 50 µM. The compound further showed an inhibition in series [3] below 50%. Also, half-maximal inhibition in series [6] (IC50) required 2.99 µM. Moreover, the Activity in series [7] was found to be 15%.

On to `COc1ccc(-n2c(C)nc3c(NCCN4CCOCC4)ncnc32)cc1OC`, for which the figures for the EC50 in series [1], in series [4] and in series [5] were 19 µM, 28 µM and 5 µM, respectively. In series [2], the CC50 is above 50 µM. For the same compound, the inhibition in series [3] is below 50%. Besides, half-maximal inhibition in series [6] (IC50) required 1.61 µM. The Activity in series [7] was found to be 13%.

Take `COc1ccc(-n2c(C)nc3c(NCCN4CCOCC4)nc(-c4cccc(C(=O)N(C)C)c4)nc32)cc1OC`: the EC50 in series [1] turned out to be 3.8 µM; in series [4], 3.3 µM; in series [5], 1.1 µM. Besides, in series [2], the CC50 was above 50 µM. In series [3], this compound had an inhibition below 50%. The midpoint of inhibition in series [6], the IC50, lay at 1.09 µM. For the same compound, the Activity in series [7] was 16%.

Take `COc1ccc(-n2c(C)nc3c(NCCN4CCOCC4)nc(N)nc32)cc1OC`: the figures for the EC50 in series [1], in series [4] and in series [5] were 40 µM, 49 µM and 19 µM, respectively. The compound also had a CC50 in series [2] above 50 µM. In addition, the inhibition in series [3] was below 50%. Further, the IC50 in series [6] worked out at 1.44 µM. For the same compound, the Activity in series [7] stood at 25%.

For the compound `COc1ccc(-n2c(C)nc3c(NCCN4CCOCC4)nc(-c4ccc(O)cc4)nc32)cc1OC`, the EC50 was found to be 1.3 µM in series [1], 3 µM in series [4] and 1.8 µM in series [5]. The compound also showed a CC50 in series [2] above 50 µM. Also, in series [3], the inhibition is below 50%. This compound registered an IC50 in series [6] of 2.37 µM. For the same compound, the Activity in series [7] was 18%.

On to `COc1ccc(-n2c(C)nc3c(NCCN4CCOCC4)nc(-c4cccc(NC(C)=O)c4)nc32)cc1OC`, for which the EC50 stood at 5.9 µM in series [1], 9.3 µM in series [4] and 1.6 µM in series [5]. Also, in series [2], the CC50 is above 50 µM. The inhibition in series [3] was below 50%. Also, the IC50 in series [6] was 2.14 µM. The Activity in series [7] came out at 14%.

In the case of `COc1ccc(-n2c(C)nc3c(NCCN4CCOCC4)nc(C)nc32)cc1OC`, the EC50 was above 44 µM in series [1], 40 µM in series [4] and 8 µM in series [5]. In series [2], this compound came in with a CC50 above 50 µM. In series [3], this compound yielded an inhibition below 50%. In series [6], this compound had a half-maximal inhibitory concentration (IC50) of 0.91 µM. Further, the Activity in series [7] came out at 14%.

As to `COc1ccc(-n2c(C)nc3c(NCCN4CCOCC4)nc(C#N)nc32)cc1OC`, the figures for the EC50 in series [1], in series [4] and in series [5] were 14 µM, 31 µM and above 50 µM, respectively. In series [2], the CC50 is above 50 µM. The compound also returned an inhibition in series [3] below 50%. The compound further gave an IC50 in series [6] of 2.07 µM. The Activity in series [7] is 24%.

Consider `COc1ccc(-n2c(C)nc3c(NCCN4CCOCC4)nc(-c4ccc(C#N)cc4)nc32)cc1OC`, for which the results for the EC50 in series [1], in series [4] and in series [5] were 3.9 µM, 3 µM and 9.9 µM, respectively. In series [2], the CC50 was above 50 µM. The same compound displayed an inhibition in series [3] below 50%. For the same compound, the Activity in series [7] came to 97%.

On to `COc1ccc(-n2c(C)nc3c(NCCN4CCOCC4)nc(C#Cc4ccccc4)nc32)cc1OC`, for which the EC50 was 6 µM in series [1], 8 µM in series [4] and 5 µM in series [5]. The compound further displayed a CC50 in series [2] of 48 µM. The compound further returned an inhibition in series [3] below 50%. The Activity in series [7] worked out at 58%.

For the compound `C#Cc1nc(NCCN2CCOCC2)c2nc(C)n(-c3ccc(OC)c(OC)c3)c2n1`, the EC50 in series [1] is 13 µM; in series [4], 26 µM; in series [5], above 50 µM. The half-maximal cytotoxic concentration (CC50) in series [2] was above 50 µM. The same compound had an inhibition in series [3] below 50%. The compound also returned an IC50 in series [6] of 1.91 µM. Further, in series [7], the Activity came to 18%.

`COc1ccc(-n2c(C3CCCCC3)nc3c(NCCN4CCOCC4)nc(C)nc32)cc1OC`: the half-maximal effective concentration (EC50) is above 44 µM in series [1], above 50 µM in series [4] and above 50 µM in series [5]. In series [2], the CC50 is above 50 µM. For the same compound, the inhibition in series [3] is below 50%. Further, the Activity in series [7] amounted to 79%.
